Source: PubChem BioAssay (several laboratories)
CaV13 FRET inh: Disruptors of the CACNA1D IQ motif to Ca2+-dependent inactivation inhibitor domain association, primary screening, Förster resonance energy transfer in intact living … | AID 743397 | HEK cells, CFP/YFP FRET ICDI-IQ, plate reader, 10 min; percent FRET-ratio fall versus neutral wells | hit rate 0.098% among 340,000 | inhibition, % at 12.3 µM;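 active = mean replicate inhibition of at least 30% and at least 1% of replicates passing that level; inconclusive = only one of the two criteria is met; inactive = neither criterion is met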;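 also: 0% = median of the neutral control wells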
SR-BI HDL uptake: blocks mouse SR-BI lipid uptake from DiI-HDL | Q61009 | ldlA[mSR-BI] CHO cells, DiI-HDL uptake fluorescence, 3 h | inhibition, % at 12.5 µM | hit rate 0.96% among 320,000 | AID 488896;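 active = mean replicate inhibition of at least 70% and a set share of replicates each scoring 70 or more; inconclusive = meets just one of the two criteria; inactive = fails both criteria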;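 also: 0% = median of neutral control wells and 100% = median of positive control wells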
Target sequence (Q61009 whole entry, looked up): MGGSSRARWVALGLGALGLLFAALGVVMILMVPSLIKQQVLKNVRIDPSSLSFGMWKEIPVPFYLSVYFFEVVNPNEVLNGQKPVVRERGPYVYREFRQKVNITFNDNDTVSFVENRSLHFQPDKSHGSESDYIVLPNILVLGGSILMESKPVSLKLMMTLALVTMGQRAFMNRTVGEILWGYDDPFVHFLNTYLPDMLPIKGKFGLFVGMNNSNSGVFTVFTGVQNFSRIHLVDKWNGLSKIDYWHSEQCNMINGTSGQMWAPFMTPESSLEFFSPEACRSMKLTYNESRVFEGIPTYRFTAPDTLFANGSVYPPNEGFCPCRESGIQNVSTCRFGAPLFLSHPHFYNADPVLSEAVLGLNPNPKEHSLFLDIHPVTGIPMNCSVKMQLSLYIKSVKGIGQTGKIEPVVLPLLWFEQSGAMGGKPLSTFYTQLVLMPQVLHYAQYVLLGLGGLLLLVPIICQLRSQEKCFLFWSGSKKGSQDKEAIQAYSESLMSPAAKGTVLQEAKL
Efflux pump mplx: blocks antifungal efflux pumps in multiplex yeast assay. AID 485275. inhibition, % at 10 µM. S. cerevisiae Candida pump triplex, Nile Red efflux. hit rate 0.44% among 330,000;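 active = plate passing quality check with inhibition over a set limit, or well fluorescence over plate mean plus 4 SD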;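 also: Nile Red retained in pooled yeast measured as flow cytometry median fluorescence; 0% = buffer negative control and 100% = Enniatin B positive control; higher means more Nile Red kept so more efflux inhibition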
SR-BI uptake up: enhances SR-BI lipid uptake from DiI-HDL; CHO ldlA[mSR-BI] cells, DiI-HDL uptake fluorescence, 3 h; 100 = double the neutral-control signal; hit rate 0.096% among 320,000; activation, % at 12.5 µM;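 active = mean replicate activation of at least 60% and every replicate at or above 60%; inconclusive = mean or all-replicate condition met, but not both; inactive = mean below 60% and not all replicates reaching 60%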;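 also: 0% = median plate neutral-control signal and 100% = twice that signal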
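material = CHO ldlA[mSR-BI] cells | medium = Ham's F12 with 0.5% BSA, HEPES 25 mM, pH 7.4 | reagent = fluorescent DiI-HDL, 10 µg/mL final | compound dosing = single-point compound dose | incubation = 3 h, 37 °C | measured by = bottom-read fluorescence, 550/595 nm | measure = HDL uptake via cellular fluorescence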
FN deposition inh: fibronectin deposition inhibition | hit rate 0.086% among 350,000 | inhibition, % at 12.6 µM | AH1F fibroblasts, Alexa488-fibronectin deposition fluorescence, overnight;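 active = mean inhibition across replicates of 30% or more, regardless of how many single replicates reach that level; inconclusive = mean under 30% yet at least half of replicates reach 30%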;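 also: positive control wells lacked labelled fibronectin entirely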
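Assay system: AH1F fibroblasts / Quantity: 10000 cells per well / Medium: DMEM plus 2% serum, read in PBS / Reagent: labelled fibronectin 24 nM / Dosing: single dose, pinned / Times: 1 h cell attachment, overnight exposure to compound and label / Signal: fluorescence, ex 485 nm, em 525 nm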
DiI quench: counter-screen for SR-BI lipid transfer inhibitors: DiI fluorescence quenchers | AID 540326 | shares compounds with SR-BI HDL uptake | hit rate 20% among 470 | AC50, µM (doses to about 35 µM), without a hit: top-dose activity change, negative = quenching | cell-free DiI-HDL fluorescence quenching, 30 min;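 active = quenching, a falling signal, with AC50 below a set limit tied to the top valid dose, actives reach about 32 µM in these data; inconclusive = no clear call, values can overlap the other calls; inactive = rising signal, and the rest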
Active calls of the source: *; ? = inconclusive; nt = not tested or not shown. Hits are enriched below; roughly 1.2% of the tested compounds scored in any of these assays.

SMILES	CaV13 FRET inh	SR-BI HDL uptake	Efflux pump mplx	SR-BI uptake up	FN deposition inh	DiI quench
CC(=O)c1ccc(N2CCN(C(=O)c3cc(-c4cccnc4)nc4ccc(Br)cc34)CC2)cc1	3.5	9.5	-0.1	-9.5	5.4	-5.4%
COc1ccc(OC)c2[nH]c(C(=O)N3CCC(C(=O)O)CC3)cc12	-13.7	74.7*	0.2	-74.7	1.6	-3.9%
COCC(=O)N1C[C@H](C)[C@@H](OC)CN(C)C(=O)c2cc(NC(=O)Nc3cccc(F)c3)ccc2OC[C@@H]1C	nt	nt	nt	nt	8.0	nt
Cc1ccccc1CN1CCN(C(=O)c2ccc(S(=O)(=O)NCc3ccco3)cc2)CC1	-14.8	63.7	0.0	-63.7	2.6	-2.5%
COc1cccc(NC(=O)N[C@H]2CC[C@H](CC(=O)NCc3ccncn3)O[C@@H]2CO)c1	nt	nt	nt	nt	-16.6	nt
CC(=O)c1ccc(-c2ccc(C(=O)Nc3nc(C)c(C(C)=O)s3)o2)cc1	-5.1	49.6	-0.1	-49.6	-1.8	-4.1%
COc1ccccc1/C=N/NC(=O)c1csc(C)c1C	-4.6	33.8	-0.2	-33.8	5.8	nt
Cc1ccc2nc(-c3ccccc3)cc(C(=O)N3CCN(c4ccccc4O)CC3)c2c1	-13.7	34.7	-0.2	-34.7	5.5	-11.4%
Cc1ccc(/C=C/C(=O)Nc2sc3c(c2C#N)CCCC3)o1	-18.2	75.5*	0.2	-75.5	-12.7	-5.1%
CCC(=O)N1[C@@H](CO)[C@@H](c2ccc(-c3ccccc3C)cc2)C12CN(C(C)=O)C2	nt	nt	nt	nt	1.0	nt
O=C(C1CCCCC1)N1[C@@H](CO)[C@@H](c2ccccc2)C12CN(Cc1ccc(F)cc1)C2	nt	nt	nt	nt	0.7	nt
CCOC(=O)C1=C(CS(=O)(=O)c2ccccc2)NC(=O)NC1c1cccc(OC)c1 (configuration not stated)	-10.1	-16.9	-0.1	16.9	-14.2	nt
CO[C@H]1CN(C)C(=O)c2ccc(NS(=O)(=O)c3cn(C)cn3)cc2OC[C@H](C)N(CCC(F)(F)F)C[C@H]1C	nt	nt	nt	nt	-10.1	nt
CCCC#Cc1ccc2c(c1)O[C@@H](CN(C)C(=O)c1ccccn1)[C@H](C)CN([C@H](C)CO)S2(=O)=O	nt	nt	nt	nt	-7.9	nt
O=C(Nc1ccc(-c2csc(Nc3ccccc3)n2)cc1)c1cccc(C(F)(F)F)c1	-5.6	113.7*	0.1	-113.7	1.9	1.54µM*
COc1ccc(O)c(/C=N/Nc2nc3ccccc3[nH]2)c1	-4.8	-12.7	-0.3	12.7	2.0	nt
COc1ccc(OC)c2c1C(=O)c1ccccc1C2=O	-13.7	nt	-0.2	nt	1.6	nt
COC(=O)N/N=C/c1cc(N=Nc2ccccc2)ccc1O	-0.4	14.9	0.0	-14.9	0.5	nt
COc1ccc(C2/C=C\CN(S(=O)(=O)c3ccc4ccccc4c3)CC(=O)N2Cc2ccc(F)cc2)cc1 (configuration not stated)	-5.8	48.3	0.0	-48.3	-7.1	4.3%
O=C(Nc1cccc(-c2cn3c(n2)SCC3)c1)c1ccc2ccccc2n1	-6.4	76.3*	0.1	-76.3	nt	-5.3%
COc1ccc(CCN2CC(C(=O)NCc3cc(C(C)C)no3)CCC2=O)cc1 (configuration not stated)	-7.2	-12.1	nt	12.1	-7.0	-2.0%
CCOC(=O)N1CCN(C(=O)C2CCN(C(=O)Nc3ccccc3)CC2)CC1	-6.2	73.6*	0.0	-73.6	-0.2	-1.3%
Cn1cnc(S(=O)(=O)N[C@H]2C=C[C@@H](CC(=O)NCC3CC3)O[C@@H]2CO)c1	nt	nt	nt	nt	-5.9	nt
Cc1cccc(NC(=O)CNC(=O)Cc2ccc(S(=O)(=O)N3CCOCC3)s2)c1C	-16.8	-10.2	0.0	10.2	0.4	nt
Cc1cccc(NC(=O)C2(C)CC3c4ccccc4C2c2ccccc23)c1C (configuration not stated)	-6.6	8.3	0.0	-8.3	nt	2.3%
SMILES	CaV13 FRET inh	SR-BI HDL uptake	Efflux pump mplx	SR-BI uptake up	FN deposition inh	DiI quench
O=C(c1ccc(S(=O)(=O)NCc2ccco2)cc1)N1CCN(Cc2ccc3c(c2)OCO3)CC1	-2.9	?	0.1	-71.0	-1.7	-0.2%
COc1cccc2c1cc1c(=O)n(CC(=O)N3CCN(c4cccc(C)c4C)CC3)nc(C)n12	-7.1	-0.4	nt	0.4	0.8	1.6%
O=C(Nc1c(F)cccc1F)c1cnc(N2CCN(c3ccccn3)CC2)c2ccccc12	-4.7	42.3	0.2	-42.3	12.4	nt
Cc1ccsc1-c1nc(-c2ccccc2)c(-c2ccccc2)[nH]1	-3.4	71.3*	-0.1	-71.3	3.1	32.3µM*
COc1ccc(N2CC(C(=O)N3CCN(S(=O)(=O)c4ccc(F)c(F)c4)CC3)CC2=O)c(OC)c1 (configuration not stated)	-12.5	-3.7	nt	3.7	-12.5	6.4%
COc1cccc(-c2csc(N3CCN(C(=S)Nc4ccccc4Cl)CC3)n2)c1	-7.4	13.7	0.3	-13.7	nt	nt
COc1ccccc1Nc1nc(-c2c(C)[nH]c3ccccc23)cs1	-3.5	71.7*	0.4	-71.7	-5.5	5.61µM*
COC(=O)c1ccc2c(c1)C(=O)/C(=C/c1ccc(C)cc1)O2	-3.5	5.7	1.7	-5.7	-6.6	nt
CC(C)c1cc(CNC(=O)C2CCC(=O)N(CCc3ccc(Cl)cc3)C2)on1 (configuration not stated)	-7.6	78.4*	0.1	-78.4	15.0	-1.2%
O=C(NN1C(=O)/C(=C/c2cccs2)SC1=S)c1ccccc1	nt	-2.7	-0.1	2.7	nt	nt
S=C(NCCc1ccccc1)N1CCc2ccccc2C1	0.1	-2.9	0.2	2.9	nt	nt
Cc1ccc(-c2csc(N3CCN(c4ccc5nc(-c6ccncc6)n(CCN6CCCCC6)c5c4)CC3)n2)cc1	nt	70.4*	0.2	-70.4	nt	-18.9%
Cc1noc(C)c1S(=O)(=O)Nc1ccc(C(=O)N2CCN(c3cccc(Cl)c3)CC2)cc1	-5.3	-4.0	-0.1	4.0	2.7	nt
COc1ccc(CN2CCN(C(=O)c3ccc(S(=O)(=O)NCc4ccco4)cc3)CC2)cc1F	-5.1	?	nt	-72.0	7.7	-1.5%
